Results on 24 compounds are retold here after ChEMBL document CHEMBL3997777, “Pterosin Sesquiterpenoids from Pteris cretica as Hypolipidemic Agents via Activating Liver X Receptors” (J Nat Prod, 2016).

Data set [1] is filed under the species Mus musculus. Briefly: Activation of LXR in mouse 3T3L1 preadipocytes assessed as decrease in triglyceride level at 1 to 10 uM for 3 days measured on day 6. Type of data set: cell-based. The essentials:
(§1)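 3T3-L1 cells grown in DMEM/10% FBS. Two days post-confluence (day 0), switched to differentiation medium (insulin 2 μg/mL, dexamethasone 100 ng/mL, IBMX 0.5 mM, biotin 10 ng/mL) for 3 days, then insulin-only medium for 3 more days. Compounds in DMSO (<0.1%) present throughout differentiation. Day 6 cells PBS-washed and lysed, TG measured by kit, expressed relative to vehicle; mean ± SD, three independent experiments.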

Data set [2] deals with T1, Oxysterols receptor LXR-beta (Rattus norvegicus) (UniProt Q62755).
T1 sequence (whole entry): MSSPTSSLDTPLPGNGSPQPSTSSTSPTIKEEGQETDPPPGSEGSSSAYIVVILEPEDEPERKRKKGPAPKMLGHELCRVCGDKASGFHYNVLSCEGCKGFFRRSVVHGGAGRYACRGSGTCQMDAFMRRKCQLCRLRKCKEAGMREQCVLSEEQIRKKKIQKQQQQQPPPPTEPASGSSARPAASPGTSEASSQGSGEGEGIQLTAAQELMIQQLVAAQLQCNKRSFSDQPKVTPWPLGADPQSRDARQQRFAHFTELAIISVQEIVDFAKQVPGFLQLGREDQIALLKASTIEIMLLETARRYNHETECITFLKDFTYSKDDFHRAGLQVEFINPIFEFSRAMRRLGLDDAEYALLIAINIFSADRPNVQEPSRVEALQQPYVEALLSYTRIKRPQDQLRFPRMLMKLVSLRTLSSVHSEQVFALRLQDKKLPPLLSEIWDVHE
Briefly: Activation of rat LXRbeta expressed in HEK293 cells co-expressing human RXRalpha at 10 uM after 20 hrs by luciferase reporter gene assay. It is filed as cell-based. The essentials: (§2)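 HEK 293T cells seeded at 3 × 10^4/well and attached 12 h. Cotransfected by lipofection with hLXRα or rLXRβ receptor plasmid plus hRXRα, a DR-4 LXRE firefly luciferase reporter and a CMV renilla control. Compounds added 10 h later; 0.1% DMSO vehicle. Luminescence read 20 h after treatment, firefly normalized to renilla, fold over vehicle; mean ± SD, three independent experiments.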
A general note: Reporter assays use an easily measured gene product as a stand-in for the process of interest.

Data set [3] has as its target T2, Oxysterols receptor LXR-alpha (Homo sapiens) (UniProt Q13133).
T2 sequence (whole entry): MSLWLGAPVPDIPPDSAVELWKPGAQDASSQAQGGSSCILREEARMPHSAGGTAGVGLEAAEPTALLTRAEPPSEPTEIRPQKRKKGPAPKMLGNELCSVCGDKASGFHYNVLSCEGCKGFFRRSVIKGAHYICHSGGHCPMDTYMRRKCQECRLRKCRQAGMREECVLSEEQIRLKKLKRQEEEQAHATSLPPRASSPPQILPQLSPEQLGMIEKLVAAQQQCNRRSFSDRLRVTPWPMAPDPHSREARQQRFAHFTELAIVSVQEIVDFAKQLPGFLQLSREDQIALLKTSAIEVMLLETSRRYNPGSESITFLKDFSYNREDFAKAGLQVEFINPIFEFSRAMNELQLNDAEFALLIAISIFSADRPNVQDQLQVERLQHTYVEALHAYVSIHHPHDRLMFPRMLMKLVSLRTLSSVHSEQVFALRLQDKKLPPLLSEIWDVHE
Briefly: Activation of human LXRalpha expressed in HEK293 cells co-expressing human RXRalpha at 10 uM after 20 hrs by luciferase reporter gene assay. It is filed as cell-based. An outline of the steps:
as §2

A short description of data set [4]: Cytotoxicity against HEK293T cells assessed as cell viability at 10 uM after 24 hrs by MTT assay relative to control. It is filed as cell-based, HEK-293T. The following applies: human, read-out: Activity. The essentials:
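HEK 293T cells in DMEM/10% FBS at 37 °C, 5% CO2, exposed to compounds at 10 μM for 24 h in triplicate. MTT (2.5 mg/mL) added for 4 h, then DMSO. Absorbance read at 492 nm after 20 min shaking. Survival = (A sample − A blank)/(A control − A blank) × 100%.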
(Tetrazolium assays rely on reduction of a dye to a coloured formazan, in cell work by metabolically active cells.)

Data set [5] is filed under the species Mus musculus. In words: Activation of LXR in mouse 3T3L1 preadipocytes assessed as decrease in triglyceride level up to 10 uM […] measured on day 6 by Oil Red O staining based assay. Type of data set: cell-based. The essentials:
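3T3-L1 adipocytes differentiated over 6 days (IBMX/dexamethasone/insulin/biotin for 3 days, then insulin only), compound in DMSO present throughout. Day 6 cells fixed in 4% formaldehyde for 1 h at room temperature, then stained with 0.35% Oil Red O stock diluted 3:2 in water for 30 min at 60 °C. Washed, then imaged at 4× magnification.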

The species entered for data set [6] is Mus musculus. In words: Activation of LXR in mouse 3T3L1 preadipocytes assessed as decrease in triglyceride level for 3 days measured on day 6. It is filed as cell-based. An outline of the steps: as §1

Molecules are shown by their SMILES. Activity calls are given as the source filed them. The calls are words filed in the database; no cut-off is given here.

As to `COc1ccc2cc3[n+](cc2c1OC)CCc1cc2c(cc1-3)OCO2`, in the data set listed under Mus musculus [1], the result was Active.

Take `O=C(O)Cc1cccc(OCCCN(Cc2cccc(C(F)(F)F)c2Cl)CC(c2ccccc2)c2ccccc2)c1`: the result in data set [2] and in data set [3] was Active.

Take `CC1(C)C[C@@H](O)C[C@]2(C)[C@@H]1CC[C@@]13C[C@@H](CC[C@@H]21)[C@@](O)(CO)[C@@H]3O`: the viability at 24 h, 10 µM in data set [4] is 100%.

In the case of `CC1(C)C[C@@H](O[C@@H]2O[C@H](CO)[C@@H](O)[C@H](O)[C@H]2O)C[C@]2(C)[C@@H]1CC[C@@]13C[C@@H](CC[C@H]12)[C@](C)(O)C3`, the viability at 24 h, 10 µM in data set [4] worked out at 100%.

Consider `CC1(C)C[C@@H](O)C[C@]2(C)[C@@H]1[C@H](O)C[C@@]13C[C@@H](CC[C@H]12)[C@](C)(O)C3`, for which the result in the data set listed under Mus musculus [5] was Active. Further, the viability at 24 h, 10 µM in data set [4] came out at 100%. In addition, the Activity entry in the data set filed under Mus musculus [6] is “Dose-dependent effect”.

Take `Cc1cc2c(c(C)c1CCO)C(=O)[C@@](C)(O)[C@@H]2O`: the viability at 24 h, 10 µM in data set [4] is 100%.

Turning to `C=C1[C@@H]2CC[C@H]3[C@]4(C)C[C@H](O)CC(C)(C)[C@H]4[C@H](O)C[C@]3(C2)[C@H]1O`, in data set [4], the viability at 24 h, 10 µM turned out to be 100%.

For `C=C1[C@@H]2CC[C@H]3[C@]4(C)C[C@H](O[C@@H]5O[C@H](CO)[C@@H](O)[C@H](O)[C@H]5O)CC(C)(C)[C@H]4CC[C@]3(C2)[C@H]1O`, the viability at 24 h, 10 µM in data set [4] is 100%.

For the compound `CC1(C)C[C@@H](O)C[C@]2(C)[C@@H]1[C@H](O)C[C@@]13C[C@@](O)(CC[C@H]12)[C@](C)(O)C3`, in the data set listed under Mus musculus [5], the outcome was Active. The viability at 24 h, 10 µM in data set [4] was 100%. In the data set filed under Mus musculus [6], the Activity result was “Dose-dependent effect”.

Consider `Cc1cc2c(c(C)c1CCO[C@@H]1O[C@H](CO)[C@@H](O)[C@H](O)[C@H]1O)C(=O)[C@H](C)[C@@H]2O`, for which the viability at 24 h, 10 µM in data set [4] was determined as 100%.

Turning to `C=C1[C@@H]2CC[C@H]3[C@]4(C)C[C@H](O)CC(C)(C)[C@H]4CC[C@]3(C2)[C@H]1O`, the viability at 24 h, 10 µM in data set [4] worked out at 100%.

Regarding `Cc1cc2c(c(CO)c1CCO)C(=O)[C@H](C)[C@@H]2O`, the viability at 24 h, 10 µM in data set [4] was 100%.

Consider `Cc1cc2c(c(CO)c1CCO)C(=O)[C@@H](C)[C@@H]2O`, for which the viability at 24 h, 10 µM in data set [4] is 100%.

For the compound `Cc1cc2c(c(C)c1CCO)C(=O)[C@@H](C)[C@@H]2O`, the outcome in the data set listed under Mus musculus [5] was Active. Moreover, in data set [4], the viability at 24 h, 10 µM stood at 100%. In addition, the Activity result in the data set listed under Mus musculus [6] was “Dose-dependent effect”.

With `Cc1cc2c(c(C)c1CCO)C(=O)[C@H](C)[C@@H]2O`, in data set [4], the viability at 24 h, 10 µM stood at 100%.

`Cc1cc2c(c(CO)c1CCO)C(=O)[C@@](C)(O)C2=O`: the viability at 24 h, 10 µM in data set [4] stood at 100%.

Take `Cc1cc2c(c(C)c1CCO[C@@H]1O[C@H](CO)[C@@H](O)[C@H](O)[C@H]1O)C(=O)[C@@H](C)[C@@H]2O`: the viability at 24 h, 10 µM in data set [4] amounted to 100%.

Regarding `Cc1cc2c(c(C)c1CCO[C@@H]1O[C@H](CO)[C@@H](O)[C@H](O)[C@H]1O)C(=O)C(C)(C)[C@H]2O`, the viability at 24 h, 10 µM in data set [4] was determined as 100%.

Turning to `Cc1cc2c(c(C)c1CCO)C(=O)[C@](C)(CO)[C@@H]2O`, the viability at 24 h, 10 µM in data set [4] is 100%.

As for `Cc1c(CCO)c(CO)cc2c1C(=O)[C@H](C)[C@@H]2O`, the result (in the data set listed under Mus musculus [5]; in data set [2]; in data set [3]) was Active. Moreover, in data set [4], the viability at 24 h, 10 µM came out at 100%. Moreover, the Activity result in the data set listed under Mus musculus [6] was “Dose-dependent effect”.

For the compound `Cc1cc2c(c(CO)c1CCO)C(=O)[C@](C)(CO)[C@@H]2O`, in data set [4], the viability at 24 h, 10 µM is 100%.

Take `Cc1cc2c(c(C)c1CCO)C(=O)C(C)(C)[C@@H]2O`: the viability at 24 h, 10 µM in data set [4] was 100%.

On to `Cc1c(CCO)c(CO)cc2c1C(=O)[C@@H](C)[C@@H]2O`, for which, in data set [4], the viability at 24 h, 10 µM was found to be 100%.

As to `Cc1cc2c(c(C)c1CCO)C(=O)[C@](C)(O)[C@@H]2O`, the viability at 24 h, 10 µM in data set [4] was determined as 100%.
